From PubChem
Hits are enriched below; roughly 2.2% of the tested compounds scored in any of these assays.
Dyrk1A ADPGlo – inhibitors of rat Dyrk1A kinase; Q63470; ADP-Glo luminescence, NFATc1 peptide; inhibition, % at 12.5 µM; 310,000 tested, 0.43% active; in the data active = inhibition above about 50%;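 note: plate controls were vehicle with enzyme for no effect and no enzyme for full effect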
CAL PDZ FP-1 – inhibitors of human CAL PDZ peptide binding; Q9HD26; purified CAL PDZ, TMR-peptide fluorescence polarization, 1 h; inhibition, % at 20 µM; 330,000 tested, 0.02% active; AID 504414;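 active = highest replicate inhibition of at least 40%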;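 note: plate controls were DMSO neutral control wells for no effect and unlabeled competitor peptide control wells for full effect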
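Material: tagged CAL PDZ domain; buffer or medium: 25 mM sodium phosphate pH 7.4, 150 mM NaCl, TCEP, IgG, Thesit; compound dosing: single point, 20 µM; schedule: 1 h incubation at room temperature before polarization reading; measured by: FP readout, S and P plane fluorescence; read-out basis: percent inhibition from loss of millipolarization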
CDK5 p35 inh – CDK5/p35 (human) kinase inhibition; Q00535+Q15078; Recombinant CDK5/p35, ADP-Glo luminescence, 60 min; inhibition, % at 10 µM; 330,000 tested, 0.01% active; AID 488839;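 active = highest replicate inhibition of at least 50% and at least 75% of replicates reaching 50%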;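 note: plate controls were DMSO neutral control for no effect and GW8510 at 10 µM for full effect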
Target sequence (Q00535 whole entry, looked up): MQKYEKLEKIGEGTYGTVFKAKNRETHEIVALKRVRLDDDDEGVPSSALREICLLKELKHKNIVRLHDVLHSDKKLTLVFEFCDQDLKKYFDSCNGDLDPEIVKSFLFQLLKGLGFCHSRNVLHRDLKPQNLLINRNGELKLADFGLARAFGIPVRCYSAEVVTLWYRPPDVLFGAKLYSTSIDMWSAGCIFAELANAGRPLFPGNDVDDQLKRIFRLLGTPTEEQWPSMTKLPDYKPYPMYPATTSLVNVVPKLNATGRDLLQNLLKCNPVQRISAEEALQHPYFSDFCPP
Target sequence (Q15078 whole entry, looked up): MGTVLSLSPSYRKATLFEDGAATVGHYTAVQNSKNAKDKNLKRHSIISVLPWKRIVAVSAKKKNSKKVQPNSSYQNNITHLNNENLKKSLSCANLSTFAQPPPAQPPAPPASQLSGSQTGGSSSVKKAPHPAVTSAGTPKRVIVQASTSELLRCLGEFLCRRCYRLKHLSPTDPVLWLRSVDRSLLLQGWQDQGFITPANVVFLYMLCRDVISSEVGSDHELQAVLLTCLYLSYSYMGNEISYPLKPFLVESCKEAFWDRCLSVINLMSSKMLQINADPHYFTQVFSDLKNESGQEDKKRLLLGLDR
Rtt109 HAT inh – inhibitors of Candida albicans Rtt109/Vps75 histone acetyltransferase; Q5AAJ8; purified Rtt109/Vps75, ThioGlo CoA-SH fluorescence, 4 h; inhibition, % at 34.9 µM; 330,000 tested, 0.16% active; AID 540336;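 active = inhibition of at least 50% in every replicate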
dFosB act-1 – activators of mouse delta FosB homodimer; P13346; purified delta FosB, TAMRA-CDK5 oligo fluorescence polarization; percent of positive-control signal above neutral wells; activation, % at 25 µM; 340,000 tested, 0.99% active; AID 493131;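 active = mean activation above about 17%, with every replicate also reaching it, limit read from the data, passing the limit was not always enough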
CAL PDZ FP-2 – blocks peptide binding to the human CAL PDZ domain; AID 602252; Q9HD26; 300,000 tested, 0.92% active; purified CAL PDZ, TMR-peptide fluorescence polarization, 1 h; inhibition, % at 24.9 µM;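 active = mean inhibition of at least 30% with at least half of replicates also reaching 30%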;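 note: 0% = DMSO neutral control and 100% = excess unlabeled competitor peptide PRC23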
dFosB act-2 – activators of mouse delta FosB homodimer DNA binding. purified delta FosB, TAMRA-CDK5 oligo fluorescence polarization; normalised: neutral wells 0, positive control 100. 2,400 tested, under 10 active. activation, % at 24.9 µM. shares compounds with dFosB act-1;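 active = highest replicate activation at or above 34% and every replicate reaching that threshold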;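 note: higher polarization means more probe DNA bound by delta FosB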
An asterisk follows results filed as active; / = not tested or not shown.

SMILES | Dyrk1A ADPGlo | CAL PDZ FP-1 | CDK5 p35 inh | Rtt109 HAT inh | dFosB act-1 | CAL PDZ FP-2 | dFosB act-2
CCc1nnc(NC(=O)CSc2nc(N)c(NC(=O)c3ccc(OC)cc3)c(=O)[nH]2)s1 | -7.2 | -2.1 | 1.2 | 0.6 | 47.6* | 2.3 | -3.6
CC1CCCC(C)N1C(=O)COC(=O)c1n[nH]c(=O)c2ccccc12 (stereo not given) | / | 0.6 | 1.4 | 6.2 | -0.1 | -1.9 | /
NC(=O)c1nsc(C(=O)N(c2ccccc2)C(C(=O)NC2CCCC2)c2ccncc2)c1N (stereo not given) | 4.0 | -3.5 | -2.2 | -1.6 | -5.2 | -2.2 | /
Cc1ccc(CNC(=O)CCC(=O)Nc2nnc(C(C)C)s2)cc1 | -1.7 | -0.6 | -1.1 | -10.0 | -13.5 | -0.5 | /
Cc1cc(NC(=O)c2cc(-c3cccs3)on2)no1 | -13.0 | / | 0.8 | 4.4 | -1.7 | -1.0 | /
Fc1ccc(CCNc2ncnc3[nH]ncc23)cc1 | / | -1.3 | 2.9 | 9.2 | -6.9 | / | /
Cc1ccc(S(=O)(=O)N2CCCCC2)cc1NC(=O)c1c(-c2ccccc2)noc1C | / | -0.3 | -0.9 | 9.2 | 18.1* | -1.2 | 4.8
CCOC(=O)c1c(C)[nH]c(C)c1C(=O)CSc1nnc(-c2cc(OC)c(OC)c(OC)c2)o1 | -3.0 | -1.0 | 0.7 | -8.6 | 33.0* | 4.4 | 4.9
CCCCNC(=S)NC(C)(C)CO | 6.8 | -1.2 | -0.4 | -0.1 | -3.5 | 0.1 | /
CCC(C)NC(=O)Cn1c(=O)n(CCCC(=O)NCc2ccccc2Cl)c(=O)c2ccccc21 (stereo not given) | 2.7 | -0.2 | -4.0 | -1.3 | 19.8* | -2.5 | -0.5
Cc1ccc2nc(-c3cccnc3SCC(=O)N3c4ccccc4CC3C)[nH]c2c1 (stereo not given) | -21.6 | -4.3 | -1.1 | -4.3 | 29.0* | 1.2 | 2.3
CCOC(=O)C1CCN(C(=O)Cn2c(=O)c3cccn3c3cccnc32)CC1 | / | -1.4 | / | 0.6 | -7.9 | -3.4 | /
NC(=O)c1c(NC(=O)Cn2nc(C(=O)O)c3ccccc3c2=O)sc2c1CCC2 | -2.6 | 0.2 | 0.0 | -4.8 | 33.4* | -5.3 | 2.4
O=C(CSc1nnc2ccccn12)NNC(=O)c1ccc(Cl)cc1 | 0.5 | -0.3 | 1.4 | -9.8 | 0.4 | 1.3 | /
COc1ccc(CNC(=O)Cc2csc(Nc3nc(=S)[nH]c4ccccc34)n2)cc1 | 15.2 | -1.4 | -0.9 | 4.6 | 35.4* | / | 6.9
O=C(CSc1nncs1)Nc1cc(S(=O)(=O)N2CCOCC2)ccc1N1CCCC1 | 6.1 | -2.0 | 0.3 | 8.4 | -0.3 | -2.7 | /
Cc1cc(C)c(NS(=O)(=O)c2ccc(NC(=O)c3cccs3)cc2)c(C)c1 | -10.2 | -1.6 | 0.8 | 3.3 | 26.4* | -1.7 | -6.7
COc1ccc(-c2cc(=O)oc3c(C)c(OCC(=O)Nc4cccnc4)ccc23)cc1 | -1.4 | -3.1 | 0.6 | 6.9 | 41.3* | -8.7 | -6.1
N#Cc1ccc(NC(=O)c2cc(-c3cccs3)on2)cc1 | -0.1 | 0.0 | 0.8 | 5.8 | 21.7* | -4.9 | 6.0
O=C1CC(NS(=O)(=O)c2cccs2)CN1c1ccc(Cl)cc1 (stereo not given) | 8.2 | -0.1 | -0.8 | 2.3 | -6.0 | / | /
CCOc1cc(CN2CCCC(CNC(=O)c3ccc(F)cc3)C2)ccc1OC (stereo not given) | 14.8 | -1.6 | -0.3 | -3.8 | 2.0 | 0.7 | /
CCc1ccc(CNC(=O)CCn2nc(C)c3c(C)n(-c4ccccc4)nc3c2=O)cc1 | 2.5 | -0.7 | 0.9 | 6.5 | 73.4* | 2.1 | 6.4
Cc1cc(C)n2nc(SCc3nnc(-c4ccccc4Br)o3)nc2n1 | -1.2 | -1.6 | -0.1 | 5.2 | 0.5 | -3.3 | /
N=NC(=O)c1ccccc1Nc1c(O)[nH]c2ccccc12 | -2.6 | -0.4 | 2.8 | -2.8 | 0.7 | -0.8 | /
COc1ccc(C(=O)COC(=O)c2cccnc2SC)cc1 | -6.2 | -2.7 | -3.4 | 8.1 | 6.3 | -3.0 | /
SMILES | Dyrk1A ADPGlo | CAL PDZ FP-1 | CDK5 p35 inh | Rtt109 HAT inh | dFosB act-1 | CAL PDZ FP-2 | dFosB act-2
O=C(Nc1ncc(Cc2ccccc2Cl)s1)c1ccc(-c2cccc([N+](=O)[O-])c2)o1 | 30.6 | -2.5 | -2.0 | -6.7 | 21.7* | -3.1 | 4.0
COc1cccc(OCCNC(=O)Nc2cc(F)c(F)cc2Cl)c1 | -6.0 | -1.9 | 0.1 | 0.9 | 74.2* | -4.1 | -1.0
COc1ccccc1CNC(=O)c1ccc(OC(F)F)c(OC)c1 | -4.0 | -0.7 | 0.0 | 5.8 | -5.0 | 8.5 | /
O=C(NC(=S)Nc1ccccc1O)c1ccc(-c2ccc(Cl)cc2)o1 | 3.4 | -0.3 | 0.6 | 5.9 | -11.9 | -1.5 | /
Cc1ccccc1CNc1ccc(C(CC(N)=O)NC(=O)c2ccccc2)cc1[N+](=O)[O-] (stereo not given) | 2.5 | 1.1 | -0.9 | 2.9 | 27.5* | -1.1 | -1.3
CSc1nc(N)nc2c1ncn2CC(=O)N1CCN(Cc2c(C)cc(C)cc2C)CC1 | 3.4 | -0.2 | -1.4 | -2.0 | -8.5 | -0.7 | /
Cc1cccc(C(=O)N/N=C2\CS(=O)(=O)N(C)c3ccsc32)c1 | 1.6 | -2.6 | -1.2 | 1.7 | 26.3* | -1.7 | 0.6
Cc1cc(C)c2sc(N(CCCN(C)C)C(=O)CN3C(=O)c4ccccc4C3=O)nc2c1 | -2.1 | -4.5 | -2.1 | 44.3 | 30.7* | -4.5 | -15.4
Cc1ccc(-n2c(SCC(=O)NCc3ccco3)nc3sc(C)c(C)c3c2=O)cc1 | 0.8 | -1.1 | 0.5 | 9.1 | 31.3* | -1.4 | 2.2
CC(=O)Nc1ccc2nc(NC(=O)c3cccs3)sc2c1 | -1.2 | -4.0 | 0.2 | -0.6 | 22.2* | -6.1 | -1.7
O=C1C2=C(NC(=S)NC2c2ccc(Cl)cc2)NC(c2ccc(Cl)cc2)N1c1ccc(Cl)cc1 (stereo not given) | -2.2 | -1.0 | 0.6 | -2.8 | 82.1* | -5.9 | -0.1
COc1ccc(C(=O)COC(=O)c2cc(S(=O)(=O)NCc3ccccc3)ccc2O)cc1 | 1.5 | -0.7 | -4.3 | 3.1 | -2.6 | 2.9 | /
CCn1c(=S)sc2c(=O)n(CC(=O)Nc3ccccc3OC)c(C)nc21 | / | -2.7 | / | 6.4 | -3.4 | 0.3 | /
CCCCCCn1ccc(=N)cc1 | 10.5 | -0.6 | -0.8 | -5.1 | 0.5 | -0.6 | /
COc1ccc2oc(C(=O)OCC(=O)NCCc3ccc(S(N)(=O)=O)cc3)c(C)c2c1 | / | -0.4 | -1.5 | -1.7 | 25.7* | -1.4 | 5.1
NC(=O)c1cc2cc(Br)ccc2oc1=NCc1ccccc1 | 15.5 | -0.7 | 0.1 | -1.0 | -3.3 | / | /
